Measured values of several laboratories.
Protocols differ between the studies behind these lines.
Target: cAMP-dependent protein kinase catalytic subunit PRKX (PRKX, Homo sapiens, UniProt P51817)
Sequence (P51817 1-358, as in one of the studies): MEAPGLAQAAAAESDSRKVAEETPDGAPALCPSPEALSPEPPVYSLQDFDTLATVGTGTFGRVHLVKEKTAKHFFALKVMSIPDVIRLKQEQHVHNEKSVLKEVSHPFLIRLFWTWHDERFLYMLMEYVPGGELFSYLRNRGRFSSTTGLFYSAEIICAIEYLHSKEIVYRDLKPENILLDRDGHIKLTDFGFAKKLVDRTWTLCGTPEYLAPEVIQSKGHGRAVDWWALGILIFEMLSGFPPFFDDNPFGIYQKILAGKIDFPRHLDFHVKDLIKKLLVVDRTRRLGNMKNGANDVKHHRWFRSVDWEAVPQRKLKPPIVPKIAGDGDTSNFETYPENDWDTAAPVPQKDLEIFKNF

| SMILES | effect on | method | concentration | remaining binding |
| --- | --- | --- | --- | --- |
| FC(F)(F)Oc1cccc(-c2cnc3ccc(-c4ccncc4)nn23)c1 | cell-free assay | competition with immobilised ligand | 5 µM | 85% |
| Cn1cc(Cl)c2c(Oc3c(F)cc(Nc4cc(Cl)nc(N)n4)cc3F)ccnc21 | cell-free assay | competition with immobilised ligand | 0.1 µM | 100% |
| F[C@@H]1CCN(c2nccc(-c3cnn4ncccc34)n2)C1 | binding |  | 1 µM | 100% |
| O=C(NCC1CCOCC1)c1n[nH]cc1NC(=O)c1c(F)cccc1F | binding | competition with immobilised ligand | 1 µM | 100% |
| c1cncc(-c2cccc(Nc3nccc(NC4CCCCC4)n3)c2)c1 | binding | competition with immobilised ligand | 10 µM | 80% |
| CN(c1nccc(-c2cnn3ncccc23)n1)C1CC1 | binding |  | 1 µM | 98% |
| O=C(c1ccc(Nc2ncc(Cl)c(-c3cc4ccccc4s3)n2)cc1)N1CCC(N2CCCC2)CC1 | binding | competition with immobilised ligand | 1 µM | 67% |
| CNC(=O)Nc1ccc2c(c1)[C@@]1(CC2)OC(=O)N(CC(=O)N(Cc2ccc(F)cc2)[C@@H](C)C(F)(F)F)C1=O | cell-free assay | competition with immobilised ligand | 1 µM | 100% |
| CN(C)c1nccc(-c2cnn3ncccc23)n1 | binding |  | 1 µM | 100% |
| COc1cnc(Nc2cccc(S(N)(=O)=O)c2)nc1N1CCN(c2ccccc2)C(=O)C1 | binding | competition with immobilised ligand | 1 µM | 91% |
| N[C@@H]1CCN(c2nccc(-c3cnn4ncccc34)n2)C1 | binding |  | 1 µM | 100% |
| O=C(NCCCN1CCOCC1)c1ccc(Nc2nccc(-c3cc4ccccc4s3)n2)cc1 | binding | competition with immobilised ligand | 1 µM | 85% |
| O=C(Nc1cnc(Oc2ccc(F)cc2)nc1)N1CCc2ncccc2[C@@H]1c1ccc(F)cc1 | cell-free assay | competition with immobilised ligand | 1 µM | 93% |
| C[C@H]1CCN(c2nccc(-c3cnn4ncccc34)n2)C1 | binding |  | 1 µM | 100% |
| Nc1cnc(N2CCc3cc(S(=O)(=O)Nc4c(F)cc(Cl)cc4F)cc(N4CCCC4=O)c32)nc1 | cell-free assay | competition with immobilised ligand | 1 µM | 99% |
| c1cnn2ncc(-c3ccnc(N4CCC45COC5)n3)c2c1 | binding |  | 1 µM | 68% |
| CCCOc1ccc([C@H]2[C@H](C(=O)O)[C@@H](c3ccc4c(c3)OCO4)CN2CC(=O)Nc2c(CC)cccc2CC)cc1 | cell-free assay | competition with immobilised ligand | 1 µM | 91% |
| Nc1ncc2c(n1)-c1c([nH]c3ccc(C#CC4CC4)cc13)CCCC2 | binding | competition with immobilised ligand | 1 µM | 79% |
| Cc1cc(C)c(-n2ccn3nc(-c4cccnc4)cc23)cc1NC(=O)c1cc(C#N)cc(S(F)(F)(F)(F)F)c1 | cell-free assay | competition with immobilised ligand | 0.1 µM | 68.5% |
| Cc1cnc(Nc2ccc(C(=O)N3CCC(N4CCCC4)CC3)cc2)nc1-c1cc2ccccc2s1 | binding | competition with immobilised ligand | 1 µM | 72% |
